# In ChEMBL document CHEMBL5107946, “SF5- and SCF3-substituted tetrahydroquinoline compounds as potent bactericidal agents against multidrug-resistant persister Gram-positive bacteria” (RSC Med Chem, 2021):
# Activity calls are given as the source filed them.
# What was measured:
# [1] = tested on: Enterococcus faecalis; assay: Bactericidal activity against Enterococcus faecalis ATCC 29212 assessed as reduction in colony forming unit incubated for 20 hrs; type: functional
# How it was run: (§1)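 Follows the broth microdilution MIC plate. 4 μL taken from each well without growth, spotted in duplicate on tryptic soy agar and incubated static at 37 °C for 20 h. MBC taken as the concentration giving 99.9% reduction in CFU.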
# [2] = tested on: Staphylococcus aureus; assay: Bactericidal activity against methicillin-resistant Staphylococcus aureus ATCC 33592 assessed as reduction in colony forming unit incubated for 20 hrs; type: functional; how it was run: as §1
# [3] = tested on: Staphylococcus aureus; assay: Bactericidal activity against persister methicillin-resistant Staphylococcus aureus ATCC 33592 assessed as reduction in colony forming unit at 4 x MIC incubated for 6 hrs by Time-kill analysis; type: functional, organism-based
# How it was run: (§2)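 Stationary-phase (persister) time-kill. Overnight TSB culture diluted 1 in 10 in TSB directly (about 2.92 × 10^6 CFU per mL), with no regrowth step. Exposed at 1× or 4× MIC in triplicate at 37 °C. Samples taken at 0, 2, 4 and 6 h, serially diluted in PBS, plated on TSA in duplicate and incubated 18–24 h.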
# [4] = tested on: Staphylococcus aureus; assay: Antibacterial activity against methicillin-resistant Staphylococcus aureus ST239 (ARLG 1644) assessed as bacterial growth inhibition incubated for 18 to 20 hrs by CLSI based broth microdilution assay; type: functional; conditions: time 18-20 hrs
# How it was run: (§3)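 CLSI broth microdilution; compounds and control antibiotics made up at 10 mg mL−1 in DMSO (stock), serially diluted 1:2 across the plate. Inoculum adjusted to 0.5 McFarland, then diluted 1:100 into wells. Plates incubated static at 37 °C for 18–20 h before MIC read.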
# [5] = tested on: Enterococcus faecium; assay: Bactericidal activity against vancomycin-resistant Enterococcus faecium ATCC 700221 assessed as reduction in colony forming unit incubated for 20 hrs; conditions: ATCC 700221, 20 h
# [6] = tested on: Cell membrane; assay: Induction of cell membrane permeability in Staphylococcus aureus ATCC 25923 at 1 ug/ml incubated for […] by Sytox green based fluorescence method; conditions: dose 1.0 µg/ml
# How it was run: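 Exponential-phase cells (OD600 0.2–0.3) washed three times in PBS and resuspended in PBS + 10% TSB. Sytox green added to 5 μM final and equilibrated 15–30 min in the dark. Fluorescence (ex 504/em 522 nm) read for 10 min baseline, then every 3 min for 3 h after addition. Run in triplicate; 1% Triton X-100 as positive control.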
# [7] = tested on: Staphylococcus aureus; assay: Antibacterial activity against methicillin-resistant Staphylococcus aureus USA300 (ARLG 1567) assessed as bacterial growth inhibition incubated for 18 to 20 hrs by CLSI based broth microdilution assay; type: functional; conditions: time 18-20 hrs; how it was run: as §3
# [8] = tested on: Staphylococcus aureus; assay: Antibacterial activity against methicillin-resistant Staphylococcus aureus USA300 (ARLG 1569) assessed as bacterial growth inhibition incubated for 18 to 20 hrs by CLSI based broth microdilution assay; type: functional; conditions: time 18-20 hrs; how it was run: as §3
# [9] = tested on: Staphylococcus aureus; assay: Bactericidal activity against methicillin-resistant Staphylococcus aureus ATCC 33592 assessed as reduction in colony forming unit at 4 x MIC incubated for 18 to 24 hrs by Time-kill analysis; type: functional, organism-based; conditions: time 18-24 hrs
# How it was run: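 Log-phase time-kill. Overnight TSB culture diluted 1:1000 and grown to OD600 0.6, then diluted 1 in 10 in TSB (about 2.92 × 10^6 CFU per mL). Exposed at 1× or 4× MIC in triplicate at 37 °C. Samples taken at 0, 2, 4, 8, 12 and 24 h, serially diluted in PBS, plated on TSA in duplicate and counted after 18–20 h.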
# [10] = tested on: Erythrocyte; assay: Cytotoxicity against human RBC at 20 ug/ml incubated for 30 mins by spectrophotometric method; type: toxicity, cell-based; conditions: 0.5 h, dose 20 µg/ml
# How it was run: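 Hemolysis of 5% human RBCs exposed to compound at 5–20 μg mL−1 for 30 min at 37 °C. Intact cells were pelleted by centrifugation and supernatant absorbance read at 540 nm. Values are percent of 1% Triton X-100 lysis, with DMSO as negative control. Triplicate.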
# [11] = tested on: Staphylococcus aureus; assay: Bactericidal activity against persister methicillin-resistant Staphylococcus aureus ATCC 33592 assessed as reduction in colony forming unit at 1 x MIC incubated for 6 hrs by Time-kill analysis; type: functional, organism-based; how it was run: as §2
# [12] = tested on: Enterococcus faecalis; assay: Antibacterial activity against Enterococcus faecalis ATCC 29212 assessed as bacterial growth inhibition incubated for 18 to 20 hrs by CLSI based broth microdilution assay; type: functional; conditions: time 18-20 hrs; how it was run: as §3
# [13] = tested on: Staphylococcus aureus; assay: Antibacterial activity against methicillin-resistant Staphylococcus aureus USA300 assessed as bacterial growth inhibition incubated for 18 to 20 hrs by CLSI based broth microdilution assay; type: functional; conditions: time 18-20 hrs; how it was run: as §3
# [14] = tested on: Listeria monocytogenes; assay: Antibacterial activity against Listeria monocytogenes ATCC 19115 assessed as bacterial growth inhibition incubated for 18 to 20 hrs by CLSI based broth microdilution assay; type: functional; conditions: time 18-20 hrs
# How it was run: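 MIC by CLSI broth microdilution. Compounds were made as 10 mg mL−1 DMSO stocks and serially diluted 1:2. Inoculum was set to 0.5 McFarland and diluted 1:100 into the wells. Plates were incubated static at 37 °C for 18–20 h before reading the MIC.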
# [15] = tested on: Enterococcus faecalis; assay: Bactericidal activity against vancomycin-resistant Enterococcus faecalis ATCC 51575 assessed as reduction in colony forming unit incubated for 20 hrs; type: functional; how it was run: as §1
# [16] = tested on: Staphylococcus aureus; assay: Antibacterial activity against methicillin-resistant Staphylococcus aureus ATCC 33592 assessed as fold increase in MIC incubated for 30 days by resistance development based broth microdilution assay; type: functional; conditions: time 30 day
# How it was run: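 Multi-step resistance selection over 30 days. MIC determined first. Each day, 5 μL from the turbid well just below the MIC was diluted 1:1000 in CA-MHB and used as inoculum for the next broth microdilution MIC. Resistance defined as a rise of more than four-fold over the starting MIC.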
# [17] = tested on: Enterococcus faecalis; assay: Antibacterial activity against vancomycin-resistant Enterococcus faecalis ATCC 51575 assessed as bacterial growth inhibition incubated for 18 to 20 hrs by CLSI based broth microdilution assay; type: functional; conditions: time 18-20 hrs; how it was run: as §3
# [18] = tested on: Staphylococcus aureus; assay: Antibacterial activity against Staphylococcus aureus ATCC 25923 assessed as bacterial growth inhibition at 16 ug/ml incubated for 18 to 20 hrs by CLSI based broth microdilution assay; type: functional, organism-based; conditions: dose 16.0 µg/ml, time 18-20 hrs
# How it was run: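 Single-concentration screen at 16 μg mL−1 final. Overnight TSB culture was diluted 1:1000 in cation-adjusted MHB and grown to early exponential phase. 1 mL of culture was added to compound in glass tubes and incubated overnight at 37 °C. OD600 was read and normalized to the DMSO control after subtracting medium-only OD.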
# [19] = tested on: Cell membrane; assay: Induction of cell membrane permeability in Staphylococcus aureus ATCC 25923 at 2 to 10 ug/ml by DiOC2 dye based flow cytometry assay; conditions: dose 2-10 µg/ml
# How it was run: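 Exponential-phase cells (OD600 0.2–0.3) treated at 2 or 10 μg mL−1; bithionol 4 μg mL−1 as positive control. Washed twice in PBS and resuspended in buffer. To-PRO 3 iodide (red) and DiOC2 (green) added and cells analysed at once by flow cytometry. Permeabilization read as the red/green ratio.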
# [20] = tested on: Staphylococcus aureus; assay: Antibacterial activity against methicillin-resistant Staphylococcus aureus USA300 (ARLG 1570) assessed as bacterial growth inhibition incubated for 18 to 20 hrs by CLSI based broth microdilution assay; type: functional; conditions: time 18-20 hrs; how it was run: as §3
# [21] = tested on: Staphylococcus aureus; assay: Antibacterial activity against methicillin-resistant Staphylococcus aureus ST239 (ARLG 1665) assessed as bacterial growth inhibition incubated for 18 to 20 hrs by CLSI based broth microdilution assay; type: functional; conditions: time 18-20 hrs; how it was run: as §3
smiles,measurement,setting,value
FC(F)(F)c1n[nH]cc1[C@@H]1Nc2ccc(S(F)(F)(F)(F)F)cc2[C@H]2[C@@H]3CC[C@@H](C3)[C@H]21,MBC,[1],8 µg/mL
same,MBC,[2],4 µg/mL
same,Activity,[3],Active
same,MIC,[4],2 µg/mL
same,MBC,[5],4 µg/mL
same,Activity,[6],Active
same,MIC,[7],2 µg/mL
same,MIC,[8],2 µg/mL
same,Activity,[9],Active
same,Activity,[10],Non-Toxic
same,Activity,[11],Active
same,MIC,[12],4 µg/mL
same,MIC,[13],4 µg/mL
same,MIC,[14],2 µg/mL
same,MBC,[15],8 µg/mL
same,fold change (FC),[16],1
same,MIC,[17],4 µg/mL
same,Activity,[18],Active
same,Activity,[19],Active
same,MIC,[20],2 µg/mL
same,MIC,[21],2 µg/mL
